Assay outcomes as filed in PubChem BioAssay.
Compounds with a hit are over-represented: about 1.1% of the library has one in this group of screens.
Redox H2O2 prof: compounds producing H2O2 with reducing agent – biochemical, NIH compound library profiling, artefact control for MLSCN library redox annotation, primary screen; DTT-dependent redox cycling H2O2, phenol red/HRP absorbance; 100% = 100 µM peroxide control, 0% = buffer; activation, % at 10 µM; actives 0.03% (n = 200,000); AID 878, 2007;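 active = activation of at least 50% relative to the plate's high and low controls in the primary single-dose screen; inactive = activation below 50%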;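 also: compound incubated with DTT at 0.8 mM final as the reducing agent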
Diaphorase act: compounds boosting diaphorase resazurin reduction – biochemical, uHTS, resorufin fluorescence, counter-screen for diaphorase-coupled primary assays, primary screen; Diaphorase/resazurin coupled assay, 16 min; stronger effect = higher value; 1 = vehicle wells, 0 = NADH-free wells; activation factor at 20 µM; actives 0.005% (n = 190,000); AID 1229, 2008;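 active = diaphorase activity raised at least twofold by the compound at 20 µM; inactive = activation factor below 2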
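Material: Purified diaphorase enzyme from Clostridium kluyveri | Buffer or medium: 50 mM HEPES pH 7.4 with 4.542 mM MgCl2, 0.005% Tween 20 | Times: 16 min enzyme reaction, ambient temperature | Signal: Red resorufin fluorescence at 544/590 nm excitation/emission | Measure: Increased resorufin signal from activators or reducing compounds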
G6PDH CS: L. mesenteroides G6PDH inhibitors, counter-screen for G6PDH-coupled screening assays, biochemical, Leuconostoc mesenteroides enzyme. glucose-6-phosphate dehydrogenase [Leuconostoc mesenteroides]. inhibition, % at 5 µM. Purified L. mesenteroides G6PDH, diaphorase/resazurin coupled fluorescence, 45 min. AID 1020, 2008. actives 0.12% (n = 200,000); in the data active = inhibition above about 50%
PMI activator: activators of human PMI, primary screen, biochemical, fluorescence intensity, near-Km mannose 6-phosphate. Mannose-6-phosphate isomerase (Homo sapiens), P34949. purified human PMI, coupled resazurin fluorescence, 20 min; stronger effect = higher value; 1 = vehicle control, 0 substrate-free wells. activation factor at 20 µM. actives 0.005% (n = 190,000). AID 1214, 2008;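 active = activation factor of 2 or more at 20 µM, relative to plate controls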
Target sequence (P34949 whole entry, looked up): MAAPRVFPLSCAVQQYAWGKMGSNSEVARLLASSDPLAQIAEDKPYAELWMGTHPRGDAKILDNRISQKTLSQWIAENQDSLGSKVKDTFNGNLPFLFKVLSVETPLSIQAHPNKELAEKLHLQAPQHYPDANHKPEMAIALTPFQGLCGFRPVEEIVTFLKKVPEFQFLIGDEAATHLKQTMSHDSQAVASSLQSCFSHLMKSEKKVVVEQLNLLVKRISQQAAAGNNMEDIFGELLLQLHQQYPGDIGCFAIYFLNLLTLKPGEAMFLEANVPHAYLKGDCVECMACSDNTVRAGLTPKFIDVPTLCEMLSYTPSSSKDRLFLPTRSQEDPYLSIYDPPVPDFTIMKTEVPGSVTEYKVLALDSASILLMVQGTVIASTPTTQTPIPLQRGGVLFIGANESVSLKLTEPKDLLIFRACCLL
Diaphorase inh: diaphorase inhibitors and chemical oxidizers, primary screen, counter-screen for diaphorase-coupled primary assays, biochemical, uHTS, resorufin fluorescence | inhibition, % at 20 µM | diaphorase resazurin-to-resorufin fluorescence, NADH, 16 min; bacterial (C. kluyveri) enzyme, not human | AID 1217, 2008 | actives 0.69% (n = 190,000);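 active = primary screen inhibition at 20 µM above a set limit, cut at about 50% in these data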
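controls = No-NADH positive control and DMSO neutral control | system = Clostridium kluyveri diaphorase enzyme | timing = reaction incubation of 16 min at room temperature | signal = resorufin fluorescence 544/590 nm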
PMI act satM6P: human PMI activators, high substrate, primary screen, biochemical, fluorescence intensity, near-saturating mannose 6-phosphate; activation factor at 20 µM; Mannose-6-phosphate isomerase (Homo sapiens), P34949; coupled PMI enzyme assay, resazurin fluorescence, 20 min; stronger effect = higher value; 1 = untreated enzyme, 0 = substrate-free blank; AID 1216, 2008; actives 0.34% (n = 190,000);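 active = activation factor of 2 or more at 20 µM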
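test system = human PMI in coupled enzyme assay | medium = HEPES-buffered pH 7.4 with magnesium and detergent | also added = 1.0 mM mannose-6-phosphate substrate with 0.22 mM NADP+ | compound = 20 µM single dose | times = 20 min incubation at room temperature | measured by = resorufin fluorescence (Ex 544/Em 590 nm) from resazurin via diaphorase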
Large screens that a line does not name were inactive.

O=C(c1ccc(S(=O)(=O)N2CCOCC2)cc1)N1CCOCC1	none
CC1(C)Cc2nc3sc(C(=O)NCCCO)c(N)c3cc2CS1	none
Cc1ccc([N+](=O)[O-])cc1N/C=C1\CCc2ccccc2C1=O	Diaphorase inh 58
COc1ccccc1N(CC(=O)NCc1ccccc1)C(=O)CCC(=O)Nc1ccccn1	none
COc1ccc(C(=O)NCCOc2cccc(OC)c2)cc1	Diaphorase inh 68
O=[N+]([O-])c1cc([N+](=O)[O-])c2c(=Nc3ccccc3)n(-c3ccccc3)n(O)c2c1	none
CCCCC1OC2(C)OC(=N)C1(C#N)C(C#N)(C#N)C2c1ccccc1 (configuration not stated)	Diaphorase inh 57.7
CN1c2ccsc2/C(=N/Nc2ccccc2)CS1(=O)=O	PMI act satM6P 2.1
O=C(Cc1ccccc1)NC(Nc1ccccc1)C(Cl)(Cl)Cl (configuration not stated)	none
CCOC(=O)Cc1cc(=O)n(-c2nc3ccccc3s2)[nH]1	PMI act satM6P 2.4
CC(Oc1ccc(Br)cc1)c1nc2c3ccccc3nc(=S)n2[nH]1 (configuration not stated)	Diaphorase inh 85
COc1ccc(NC(=O)c2c(NC(=O)CNCC(C)C)sc3c2CCC3)c(OC)c1	none
C#CC(C)(CC)NC(=O)Cn1nnc(-c2cccc(C(F)(F)F)c2)n1 (configuration not stated)	none
CCOc1ccc(S(=O)(=O)N(CC(=O)N/N=C/c2ccc(-c3ccc([N+](=O)[O-])cc3)o2)c2ccccc2)cc1	Diaphorase inh 61.7
CC(=O)c1cc(NC(=O)c2ccccc2)c(=O)oc1C	PMI act satM6P 2.1
O=C(/C=C/c1ccccc1)NC(=S)NNC(=O)c1cccnc1	Diaphorase inh 81
Cc1onc(-c2ccccc2)c1C(=O)NC(=S)NNC(=O)c1cccnc1	none
c1ccc(C2=Nn3c(nnc3-c3ccco3)SC2)cc1	Diaphorase inh 73
COc1ccc(C(=O)NNc2ccccc2)cc1	PMI act satM6P 2.4
COc1ccc(NC(=O)Cn2cccc2)c(OC)c1	Diaphorase inh 74.4
CSC1=NCCN1C(=O)C12CC3CC(CC(C3)C1)C2	none
Cc1c(Cl)cccc1Nc1nc(N)nc(CSC(=S)N2CCOCC2)n1	none
CCOC(=O)C1(C)/C(=N/Nc2cccc(Cl)c2)C(=O)C(=O)N1c1ccccc1 (configuration not stated)	PMI act satM6P 2.3
Cc1cc(O)c(Oc2cc(C)cc(O)c2O)c(O)c1	Diaphorase inh 71
CCN(Cc1ccccc1)c1ccc(/C=N/NS(=O)(=O)c2cccc([N+](=O)[O-])c2)cc1	PMI act satM6P 2
COc1ccc(/C=N/NC(=O)c2cccc(NC(=O)c3ccccc3Cl)c2)c(OC)c1	none
O=C(CSc1nc(C2CC2)nc2ccccc12)N1c2ccccc2Sc2ccc(C(F)(F)F)cc21	none
O=C(Nc1nc(-c2ccc(Oc3ccccc3)cc2)cs1)C1=COCCO1	none
COc1ccc(NC(=S)Nc2ccc3nsnc3c2)cc1	G6PDH CS 57, Diaphorase inh 59
CC(=O)NC(c1ccc(C)cc1)c1cc([N+](=O)[O-])c2cccnc2c1O (configuration not stated)	G6PDH CS 61, Diaphorase inh 60
CCOC(=O)COn1c(-c2cccc(Cl)c2)nc2ccc([N+](=O)[O-])cc21	PMI act satM6P 2.1
CCOC(=O)C(C)On1c(-c2cccc(Cl)c2)nc2ccc([N+](=O)[O-])cc21 (configuration not stated)	PMI act satM6P 2
CCN1/C(=C/C(C)=O)Sc2ccc(OC)cc21	none
COc1ccc(NC(=S)Nc2ccc3nc(C)c(C)nc3c2)cc1	none
CC(=O)c1cc(NC(=O)c2ccc(C)cc2)c(=O)oc1C	none
Nn1cnnc1N/N=C\c1ccc(-c2ccccc2[N+](=O)[O-])o1	Diaphorase inh 87.9
CC1(C)CN(c2ccsc2C(=O)O)C1=O	none
CCCCc1c(C)nc2ccc(Br)cc2c1SCCC#N	none
CCOc1ccc(-c2cc3nc(C4CCN(C(=O)OC(C)(C)C)CC4)c(C(=O)O)cn3n2)cc1	none
CCCCN(C(=S)NC(=O)c1cc(OC)c(OC)c(OC)c1)c1c(N)n(Cc2ccccc2)c(=O)[nH]c1=O	none
COc1cc(/C=C2\SC(=O)N(Cc3ccc(Cl)cc3)C2=O)cc([N+](=O)[O-])c1O	Diaphorase inh 87
CC(=O)n1cc([C@H]2C=C(C(=O)N3CCN(Cc4ccc5c(c4)OCO5)CC3)O[C@@H](OCCCCO)C2)c2ccccc21	Diaphorase inh 56
COc1ccc(CCNC(=O)c2ccc3nc(-c4ccco4)c(-c4ccco4)nc3c2)cc1OC	Diaphorase inh 66
C/C(=N\Nc1ccc(Cl)cc1)c1ccccn1	PMI act satM6P 2.1
COC(=O)CCSc1cc(NCCOC(C)=O)c([N+](=O)[O-])c2nonc12	none
Cc1ccnc(NC(=O)c2ccc(S(=O)(=O)c3ccccc3)cc2)c1	none
CCn1c(C)c(C(C)=O)c(N2CCCC2)nc1=S	Diaphorase inh 57
COc1ccc(CCN(C)CCCN2CC(c3ccccc3)CC2=O)cc1OC (configuration not stated)	none
O=C(CCCCCNc1nc(=S)[nH]c2ccccc12)N1CCN(c2ccccn2)CC1	Diaphorase inh 51.9
O=C(NNc1ccccc1)C(CCO)C(=O)NNc1ccccc1	PMI act satM6P 2.4
COc1ccc(S(=O)(=O)N2CCCCCC2)cc1N	none
O=C(CN1C(=O)c2ccccc2C1=O)c1ccccc1	none
COc1ccc(C2NC(=O)NC3=C2CCc2ccccc23)cc1 (configuration not stated)	Diaphorase inh 74.1
CCN1c2ccccc2N(C)C1(C)c1ccccc1 (configuration not stated)	Diaphorase inh 59
